According to ChEMBL document CHEMBL1138667, “Phenylguanidines as selective nonpeptide melanocortin-5 receptor antagonists” (J Med Chem, 2004):

Legend:
Melanocortin receptor 5 [1] = target: T1, Melanocortin receptor 5 (Homo sapiens, UniProt P33032); assay: Inhibition of [125I]NDP-MSH binding to human Melanocortin 5 receptor expressed in HEK293 cells; assay type: cell-based
In short: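 Competitive binding on membranes from HEK293 cells stably expressing human MC5 receptor, with [125I]NDP-MSH as the radioligand. Inhibition of radioligand binding was measured and Ki derived from more than 3 determinations.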

Melanocortin receptor 3 = Melanocortin receptor 3 (Homo sapiens, UniProt P41968); assay: Binding affinity for human melanocortin 3 receptor
In short: (§1)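 Human MC1, MC3 or MC4 receptor expressed in HEK293 cells. Membranes bearing each receptor were used in a competitive binding assay measuring inhibition of [125I]NDP-MSH binding, with inhibition curves generated.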

Melanocortin receptor 4 [2] = target: T2, Melanocortin receptor 4 (Homo sapiens, UniProt P32245); assay: Binding affinity for human melanocortin 4 receptor; in short: as §1
[3] = target: T3, Melanocyte-stimulating hormone receptor (Homo sapiens, UniProt Q01726); assay: Percentage inhibition of human melanocortin 1 receptor at 10 uM
Target sequence in this assay (Q01726 whole entry, looked up): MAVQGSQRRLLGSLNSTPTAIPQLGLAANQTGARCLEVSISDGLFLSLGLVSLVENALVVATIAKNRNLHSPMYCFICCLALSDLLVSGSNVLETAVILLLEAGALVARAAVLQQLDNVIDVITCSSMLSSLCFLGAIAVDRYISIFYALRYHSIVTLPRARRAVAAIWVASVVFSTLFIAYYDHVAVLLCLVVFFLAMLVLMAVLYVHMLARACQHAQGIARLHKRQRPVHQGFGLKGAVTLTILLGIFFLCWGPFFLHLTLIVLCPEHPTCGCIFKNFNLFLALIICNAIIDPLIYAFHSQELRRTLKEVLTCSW

Melanocortin receptor 5 [4] = target: T1, Melanocortin receptor 5; assay: Inhibition of human Melanocortin 5 receptor
Melanocortin receptor 4 [5] = target: T2, Melanocortin receptor 4; assay: Intrinsic activity as percentage of maximal melanocortin receptor 4 related cAMP production relative to alpha-MSH; assay type: functional
[6] = target: T3, Melanocyte-stimulating hormone receptor; assay: Binding affinity for human melanocortin 1 receptor; in short: as §1
Target sequence in this assay (Q01726 whole entry): as the sequence (Q01726 whole entry, looked up) above

Melanocortin receptor 3, sequence (P41968 whole entry): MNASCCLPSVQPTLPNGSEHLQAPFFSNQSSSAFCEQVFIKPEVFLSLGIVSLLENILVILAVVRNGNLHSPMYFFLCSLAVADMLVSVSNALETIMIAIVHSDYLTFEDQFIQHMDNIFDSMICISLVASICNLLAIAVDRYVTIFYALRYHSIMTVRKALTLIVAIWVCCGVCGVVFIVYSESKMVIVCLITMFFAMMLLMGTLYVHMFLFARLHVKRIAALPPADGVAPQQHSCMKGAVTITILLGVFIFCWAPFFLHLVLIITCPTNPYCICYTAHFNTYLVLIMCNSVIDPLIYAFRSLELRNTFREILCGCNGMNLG
T2 sequence (P32245 whole entry): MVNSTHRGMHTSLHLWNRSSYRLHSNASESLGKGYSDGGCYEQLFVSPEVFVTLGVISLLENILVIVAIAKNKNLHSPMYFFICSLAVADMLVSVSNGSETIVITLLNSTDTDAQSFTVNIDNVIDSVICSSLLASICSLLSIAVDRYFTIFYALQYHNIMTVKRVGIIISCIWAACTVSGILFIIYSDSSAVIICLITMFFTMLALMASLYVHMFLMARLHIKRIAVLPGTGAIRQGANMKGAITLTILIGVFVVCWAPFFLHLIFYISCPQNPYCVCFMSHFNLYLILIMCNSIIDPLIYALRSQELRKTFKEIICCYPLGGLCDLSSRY
T1 sequence (P33032 whole entry): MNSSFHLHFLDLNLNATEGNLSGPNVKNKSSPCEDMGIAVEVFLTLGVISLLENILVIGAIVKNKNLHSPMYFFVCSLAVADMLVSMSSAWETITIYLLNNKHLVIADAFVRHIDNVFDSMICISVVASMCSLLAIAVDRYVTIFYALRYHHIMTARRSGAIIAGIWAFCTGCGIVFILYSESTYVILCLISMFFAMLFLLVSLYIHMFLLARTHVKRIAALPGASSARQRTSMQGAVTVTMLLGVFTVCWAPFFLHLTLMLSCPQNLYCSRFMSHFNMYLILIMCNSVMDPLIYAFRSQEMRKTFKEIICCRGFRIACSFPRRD

Row | Ki (Melanocortin receptor 5 [1]) [nM] | Ki (Melanocortin receptor 3) [nM] | Ki (Melanocortin receptor 4 [2]) [nM] | IC50 (Melanocortin receptor 5 [4]) [nM] | SMILES | further results
1 | 5.9 | 2800 | 840 | 380 | C[C@@H]1CN[C@@H](C)CN1/C(=N/c1ccc(C(=O)NCCc2ccc(Cl)cc2Cl)cc1)NC1CCCCC1 | Ki [6]: 360 nM
2 | 91 | – | – | – | CN(/C(=N/c1ccc(C(=O)NCCc2ccc(Cl)cc2Cl)cc1)NC1CCCCC1)C1CCCCC1 | –
3 | 144 | – | – | – | CC1CC(C)CN(C(=NC2CCCCC2)Nc2ccc(C(=O)NCCc3ccc(Cl)cc3Cl)cc2)C1 (stereo not given) | –
4 | 50 | – | – | – | CN1CCN(/C(=N/c2ccc(C(=O)NCCc3ccc(Cl)cc3Cl)cc2)NC2CCCCC2)CC1 | –
5 | 18 | 2200 | 650 | 460 | O=C(NCCc1ccc(Cl)cc1Cl)c1ccc(NC(=NC2CCCCC2)N2CCNCC2)cc1 | Ki [6]: 400 nM
6 | 26 | 2500 | 1500 | 530 | O=C(NCCc1ccc(Cl)cc1Cl)c1ccc(N/C(=N\C2CCNC2)NC2CCCCC2)cc1 (stereo not given) | Ki [6]: 1900 nM
7 | 21 | 2800 | 580 | 380 | C[C@H]1CN(/C(=N/c2ccc(C(=O)NCCc3ccc(Cl)cc3Cl)cc2)NC2CCCCC2)CCN1 | inhibition [3]: 29%; IA (Melanocortin receptor 4 [5]): 65%
8 | 2.1 | 3500 | 840 | 70 | C[C@@H]1CN(C(=NC2CCCCC2)Nc2ccc(C(=O)NCCc3ccc(Cl)cc3Cl)cc2)CCN1 | –
9 | 11 | 3900 | 590 | 89 | CC1CN(C(=NC2CCCCC2)Nc2ccc(C(=O)NCCc3ccc(Cl)cc3Cl)cc2)CC(C)N1 (stereo not given) | –
10 | 360 | – | – | – | CCCN(CCC)/C(=N/c1ccc(C(=O)NCCc2ccc(Cl)cc2Cl)cc1)NC1CCCCC1 | –
11 | 36 | 2300 | 1400 | 630 | CNC1CCN(/C(=N/c2ccc(C(=O)NCCc3ccc(Cl)cc3Cl)cc2)NC2CCCCC2)C1 (stereo not given) | inhibition [3]: 27%; IA (Melanocortin receptor 4 [5]): 36%

The next lines start with the molecule.

Row | SMILES | Ki (Melanocortin receptor 5 [1]) [nM] | Ki (Melanocortin receptor 3) [nM] | Ki (Melanocortin receptor 4 [2]) [nM] | IC50 (Melanocortin receptor 5 [4]) [nM] | further results
12 | O=C(NCCc1ccc(Cl)cc1Cl)c1ccc(NC(=NC2CCCCC2)NCc2cc(F)cc(F)c2)cc1 | 70 | – | – | – | –
13 | CC(C)(N)C/N=C(\Nc1ccc(C(=O)NCCc2ccc(Cl)cc2Cl)cc1)NC1CCCCC1 | 5.3 | 2400 | 1300 | 530 | inhibition [3]: 27%; IA (Melanocortin receptor 4 [5]): 45%
14 | O=C(NCCc1ccc(Cl)cc1Cl)c1ccc(NC(=NC2CCCCC2)N2CCC(N3CCCC3)CC2)cc1 | 77 | – | – | – | –
15 | Cc1ccc(C)c(N2CCN(C(=NC3CCCCC3)Nc3ccc(C(=O)NCCc4ccc(Cl)cc4Cl)cc3)CC2)c1 | 1760 | – | – | – | –
16 | CC1CN(/C(=N/c2ccc(C(=O)NCCc3ccc(Cl)cc3Cl)cc2)NC2CCCCC2)CC(C)N1 (stereo not given) | – | – | – | – | inhibition [3]: 23%; IA (Melanocortin receptor 4 [5]): 76%
17 | O=C(NCCc1ccc(Cl)cc1Cl)c1ccc(NC(=NC2CCCCC2)N2CCN(c3ccccc3)CC2)cc1 | 290 | – | – | – | –
18 | C[C@@H]1CN(/C(=N/c2ccc(C(=O)NCCc3ccc(Cl)cc3Cl)cc2)NC2CCCCC2)CCN1 | – | – | – | – | inhibition [3]: 25%; IA (Melanocortin receptor 4 [5]): 37%
19 | O=C(NCCc1ccc(Cl)cc1Cl)c1ccc(NC(=NC2CCCCC2)N2CCN(Cc3ccccc3)CC2)cc1 | 44 | – | – | – | –
20 | CC1CN(C(=NC2CCCCC2)Nc2ccc(C(=O)NCCc3ccc(Cl)cc3Cl)cc2)CC(C)O1 (stereo not given) | 350 | – | – | – | –
21 | CC1C(=O)NCCN1C(=NC1CCCCC1)Nc1ccc(C(=O)NCCc2ccc(Cl)cc2Cl)cc1 (stereo not given) | 1050 | – | – | – | –
22 | NC1CCN(C(=NC2CCCCC2)Nc2ccc(C(=O)NCCc3ccc(Cl)cc3Cl)cc2)CC1 | 230 | – | – | – | –
23 | O=C1CN(C(=NC2CCCCC2)Nc2ccc(C(=O)NCCc3ccc(Cl)cc3Cl)cc2)CCN1 | 560 | – | – | – | –
24 | O=C(NCCc1ccc(Cl)cc1Cl)c1ccc(N/C(=N/C2CCCCC2)N2CCNCC2)cc1 | – | – | – | – | IA (Melanocortin receptor 4 [5]): 28%
25 | O=C(NCCc1ccc(Cl)cc1Cl)c1ccc(NC(=NC2CCCCC2)N2CCN(c3ncccn3)CC2)cc1 | 305 | – | – | – | –
